Test results as given in ChEMBL document CHEMBL4715754, “Slowing down fat digestion and absorption by an oxadiazolone inhibitor targeting selectively gastric lipolysis” (2016).

Tests used:
[1] = target: T1, Gastric triacylglycerol lipase (Canis lupus familiaris) (UniProt P80035); assay: Inhibition of recombinant dog gastric lipase at 4.1 mg/ml under gastric phase at pH 5.5 using liquid test meal measured up to 30 mins relative to control; conditions: time min <=30
T1 sequence (whole entry): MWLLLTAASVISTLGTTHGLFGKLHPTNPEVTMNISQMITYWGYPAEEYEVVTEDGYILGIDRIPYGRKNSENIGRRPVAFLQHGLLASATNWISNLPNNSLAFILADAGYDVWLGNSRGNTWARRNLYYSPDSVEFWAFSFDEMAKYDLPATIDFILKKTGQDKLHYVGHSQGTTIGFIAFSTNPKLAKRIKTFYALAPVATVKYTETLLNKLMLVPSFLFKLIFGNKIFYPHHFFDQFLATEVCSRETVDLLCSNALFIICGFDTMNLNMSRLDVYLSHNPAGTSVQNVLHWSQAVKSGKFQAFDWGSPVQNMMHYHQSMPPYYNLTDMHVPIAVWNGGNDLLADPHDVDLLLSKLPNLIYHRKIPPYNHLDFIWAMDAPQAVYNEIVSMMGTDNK
In short: (§1)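 Gastric phase: 15 mL liquid or solid test meal (506 mg TAG) premixed with 734 µL of 4.1 mg/mL DMSO stock (2.94 mg, 7.262 µmol), then DGL to 17 µg/mL final, pH 5.5, 37 °C, stirred. Samples at 1, 15, 29 min; residual DGL activity by pH-stat; lipolysis level from TLC-FID of lipid extracts. DMSO-only controls; n = 3.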

[2] = target: T2, Pancreatic triacylglycerol lipase (Sus scrofa) (UniProt P00591); assay: Inhibition of porcine pancreatic lipase at 4.1 mg/ml under duodenal phase at pH 6.5 using solid test meal measured after 30 to 90 mins relative to control; conditions: time 30-90 min
T2 sequence (whole entry): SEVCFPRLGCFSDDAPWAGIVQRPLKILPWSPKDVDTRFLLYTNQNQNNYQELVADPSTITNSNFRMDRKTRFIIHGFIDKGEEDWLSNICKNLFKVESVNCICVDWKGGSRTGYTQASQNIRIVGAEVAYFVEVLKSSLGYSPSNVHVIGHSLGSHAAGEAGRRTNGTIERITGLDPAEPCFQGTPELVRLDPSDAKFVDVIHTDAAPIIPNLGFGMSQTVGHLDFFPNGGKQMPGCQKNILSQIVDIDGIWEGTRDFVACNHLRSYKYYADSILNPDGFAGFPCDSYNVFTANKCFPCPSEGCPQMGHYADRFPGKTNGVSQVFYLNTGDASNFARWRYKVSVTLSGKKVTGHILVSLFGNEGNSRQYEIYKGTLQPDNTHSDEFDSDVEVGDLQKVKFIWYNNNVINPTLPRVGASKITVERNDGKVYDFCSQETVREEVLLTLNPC

[3] = target: T3, Pancreatic lipase-related protein 2 (Cavia porcellus) (UniProt P81139); assay: Inhibition of recombinant guinea pig PL-RP2 expressed in Aspergillus oryzae at 20:1 molar excess compound concentration preincubated for 30 mins at 25 degreeC relative to control
T3 sequence (whole entry): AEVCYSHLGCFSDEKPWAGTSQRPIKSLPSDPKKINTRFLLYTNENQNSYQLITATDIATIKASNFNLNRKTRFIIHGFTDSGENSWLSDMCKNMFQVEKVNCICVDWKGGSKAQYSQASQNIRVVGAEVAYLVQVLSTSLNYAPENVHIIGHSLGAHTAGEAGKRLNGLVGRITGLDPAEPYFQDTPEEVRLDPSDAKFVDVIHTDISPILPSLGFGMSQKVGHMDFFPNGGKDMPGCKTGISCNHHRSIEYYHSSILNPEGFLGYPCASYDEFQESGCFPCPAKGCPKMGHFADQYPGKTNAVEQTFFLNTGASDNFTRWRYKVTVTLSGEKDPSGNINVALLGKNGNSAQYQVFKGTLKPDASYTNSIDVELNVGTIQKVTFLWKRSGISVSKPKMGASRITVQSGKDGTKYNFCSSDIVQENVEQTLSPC

[4] = target: T2, Pancreatic triacylglycerol lipase (Sus scrofa); assay: Inhibition of porcine pancreatic lipase at 4.1 mg/ml under duodenal phase at pH 6.5 using liquid test meal measured after 30 to 90 mins relative to control; conditions: time 30-90 min
[5] = target: T1, Gastric triacylglycerol lipase (Canis lupus familiaris); assay: Inhibition of recombinant dog gastric lipase at 4.1 mg/ml under gastric phase at pH 5.5 using solid test meal measured up to 30 mins relative to control; conditions: time min <=30; in short: as §1
[6] = target: T1, Gastric triacylglycerol lipase (Canis lupus familiaris); assay: Inhibition of recombinant dog gastric lipase at 4:1 molar excess compound concentration preincubated for 30 mins at 25 degreeC relative to control
[7] = target: T2, Pancreatic triacylglycerol lipase (Sus scrofa); assay: Inhibition of porcine pancreatic lipase assessed as residual activity at 4.1 mg/ml under duodenal phase at pH 6.5 using solid test meal measured after 30 to 90 mins relative to control; conditions: time 30-90 min
Homo sapiens = species: Homo sapiens; assay: Inhibition of human pancreatic carboxylesterase preincubated for 30 mins at 25 degreeC
In short: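 hCEH (1 mg/mL in 10 mM MES pH 6.5, 150 mM NaCl) pre-incubated 30 min at 25 °C with inhibitor from DMSO stock at various molar excesses, no substrate. Residual activity by pH-stat on tributyrin emulsion at 37 °C in 1 mM Tris-HCl pH 8.0, 100 mM NaCl, 5 mM CaCl2, 1 mM NaTDC. Relative to DMSO-only control; at least triplicate.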

[8] = target: T2, Pancreatic triacylglycerol lipase (Sus scrofa); assay: Inhibition of porcine pancreatic lipase assessed as lipolysis level at 4.1 mg/ml under duodenal phase at pH 6.5 using liquid test meal measured at 90 mins (reference value: 63.6 +/- 2.6 %); design: scale not given: the % may be the effect or the level left
[9] = target: T1, Gastric triacylglycerol lipase (Canis lupus familiaris); assay: Inhibition of recombinant dog gastric lipase assessed as lipolysis level at 4.1 mg/ml under gastric phase at pH 5.5 using solid test meal measured up to 30 mins (reference value: 13 +/- 1.2 %); design: scale not given: the % may be the effect or the level left; conditions: time min <=30; in short: as §1
[10] = target: T1, Gastric triacylglycerol lipase (Canis lupus familiaris); assay: Inhibition of recombinant dog gastric lipase assessed as residual activity at 4.1 mg/ml under gastric phase at pH 5.5 using liquid test meal measured up to 30 mins relative to control; conditions: time min <=30; in short: as §1
[11] = target: T2, Pancreatic triacylglycerol lipase (Sus scrofa); conditions: dose 4.9 mg/ml, time 30-90 min
[12] = target: T2, Pancreatic triacylglycerol lipase (Sus scrofa); conditions: dose 4.9 mg/ml, time 30-90 min; remark: listed apart in the source
[13] = target: T2, Pancreatic triacylglycerol lipase (Sus scrofa); conditions: dose 4.9 mg/ml, time 30-90 min; remark: listed apart in the source
[14] = target: T1, Gastric triacylglycerol lipase (Canis lupus familiaris); assay: Inhibition of recombinant dog gastric lipase assessed as lipolysis level at 4.9 mg/ml under gastric phase at pH 5.5 using liquid test meal measured up to 30 mins (reference value: 22.3 +/- 1.4 %); design: scale not given: the % may be the effect or the level left; conditions: time min <=30
In short: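 In vitro two-phase digestion at 37 °C, 1,000 rpm: 15 mL liquid or solid test meal (506 mg TAG) was premixed with 7.262 µmol inhibitor in DMSO (DMSO-only control). Gastric phase: DGL 17 µg/mL final, pH 5.5. Duodenal phase from 30 min: pancreatic extract plus bovine bile added (PPL 250 µg/mL, bile salts 4.0 mM), pH 6.25. Lipids in samples were quantified by TLC-FID; LL% is (MAG+FFA) relative to 3×initial TAG; n = 3.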

Structure (SMILES)	inhibition [1] [%]	inhibition [2] [%]	inhibition [3] [%]	inhibition [4] [%]	inhibition [5] [%]	inhibition [6] [%]	Activity [7] [%]	XI50 (Homo sapiens) [molar excess]	Activity [8] [%]	Activity [9] [%]	Activity [10] [%]	inhibition [11] [%]	inhibition [12] [%]	inhibition [13] [%]	Activity [14] [%]
O=c1oc(OCCOCc2ccccc2)nn1-c1cccc(Oc2ccccc2)c1	100	5.1	62.1	5.6	97.2	87.6	94.9	1.42	55.3	3.1	0	–	–	–	–
CCCCCCCCCCC[C@@H](C[C@@H]1OC(=O)[C@H]1CCCCCC)OC(=O)[C@@H](CC(C)C)NC=O	–	–	–	–	–	–	–	–	–	–	–	100	86.6	100	0
